{
  "source": "paper PMC2652250",
  "about": "(Biochemistry, 2008)",
  "key": {"[1]": {"molecular_target": "cNTnC(C35S/C84S)·Ca^2+·cTnI144−163 (Homo sapiens, UniProt P19429+P63316, C35S/C84S)", "sequence (P19429 145-164, other chains not shown)": "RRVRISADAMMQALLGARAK", "type": "binding", "details": "for drug-induced backbone amide chemical shift changes: 1.0 mM cNTnC(C35S/C84S), […] cTnI144−163, Figure 6; for pKd: KD, global fit of HSQC chemical shift changes, pH 6.7, 30 °C; for chemical shift changes on titration (in words): 100 mM stock added to the NMR sample"}, "[2]": {"molecular_target": "cNTnC(C35S/C84S)·Ca^2+·cTnI147−163 (Homo sapiens, UniProt P19429+P63316, C35S/C84S)", "type": "binding", "details": "for chemical shift changes on titration (in words): 100 mM stock added to the NMR sample"}, "[3]": {"molecular_target": "cTnC·3Ca^2+·cTnI34−71·cTnI128−163", "details": "cited from earlier work"}, "[4]": {"assay": "Solubility and precipitation in aqueous solution / NMR samples during titration"}, "cNTnC(WT)·Ca^2+": {"system": "cNTnC(WT)·Ca^2+", "details": "WT isoform; cited from earlier work"}, "cNTnC(C35S/C84S)·Ca^2+": {"molecular_target": "cNTnC(C35S/C84S)·Ca^2+ (Homo sapiens, UniProt P63316, C35S/C84S)", "assay": "2D 1H-15N HSQC NMR titration of cNTnC", "type": "binding"}, "[5]": {"molecular_target": "cTnC·3Ca^2+·cTnI32−79·cTnI128−180", "details": "cited from earlier work"}, "perfused hearts": {"system": "perfused hearts", "details": "cited from earlier work"}, "cTnI147−163": {"molecular_target": "cTnI147−163 (Homo sapiens, UniProt P19429)", "assay": "1D 1H NMR titration of levosimendan into free cTnI147−163 peptide", "type": "binding", "details": "data not shown", "procedure,_shortened": "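Test compound stocks were made fresh in DMSO-d6 for every titration and shielded from light; concentrations were determined gravimetrically. […] 1D 1H spectra were recorded at 500 MHz.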"}, "cTnI144−163": {"molecular_target": "cTnI144−163 (Homo sapiens, UniProt P19429)", "assay": "1D 1H NMR titration of levosimendan into free cTnI144−163 peptide", "type": "binding", "details": "data not shown"}, "skinned muscle fibers": {"system": "skinned muscle fibers", "details": "cited from earlier work"}, "[6]": {"molecular_target": "sTnC·4Ca^2+·sTnI1−182·sTnT156−262", "details": "cited from earlier work"}},
  "note": "pKd: −log10 of the molar value. Values joined by “and” are separate entries in the source; they are usually repeats but may differ in a detail not shown here. Equal entries are not always repeated.",
  "data": [
    {"molecule": "CC1CC(=O)NN=C1c1ccc(-n2ccnc2)cc1", "note": "(stereo not drawn) [CI-930, 4,5-dihydro-6-[4-(1-imidazol-1-yl)phenyl]-5-methyl-4,5-dihydro-3(2H)-pyridazinone]", "values": [
      {"measurement": "drug-induced backbone amide chemical shift changes", "setting": "[1]", "result": "≤ 20", "unit": "Hz"},
      {"measurement": "pKd", "setting": "[1]", "result": 2.58},
      {"measurement": "pKd", "setting": "[2]", "result": 1.96}
    ]},
    {"molecule": "NCCCCCCNS(=O)(=O)c1cccc2c(Cl)cccc12", "note": "[W7, N-(6-aminohexyl)-5-chloro-1-naphthalenesulfonamide]", "values": [
      {"measurement": "pKd", "setting": "[3]", "result": "~3.30"}
    ]},
    {"molecule": "Ac-RISADAMMQALLGARAK-NH2 [cTnI147−163]", "values": [
      {"measurement": "solubility in aqueous solution (in words)", "setting": "[4]", "result": "highly soluble in aqueous solution"},
      {"measurement": "stoichiometry of binding", "setting": "cNTnC(WT)·Ca^2+", "result": "1/1"},
      {"measurement": "stoichiometry of binding", "setting": "cNTnC(C35S/C84S)·Ca^2+; C35S/C84S isoform", "result": "1/1"},
      {"measurement": "equiv of peptide required to saturate the protein", "setting": "cNTnC(C35S/C84S)·Ca^2+; solid peptide added, pH 6.7", "result": "3−3.5 equiv"}
    ]},
    {"molecule": "O=C1CCC(c2ccc(-n3ccnc3)cc2)=NN1", "note": "[imazodan, 4,5-dihydro-6-[4-(1-imidazol-1-yl)phenyl]-3(2H)-pyridazinone]", "values": [
      {"measurement": "chemical shift changes on titration (in words)", "setting": "[1]", "result": "No chemical shift changes were observed"},
      {"measurement": "chemical shift changes on titration (in words)", "setting": "[2]", "result": "No chemical shift changes were observed"}
    ]},
    {"molecule": "C[C@@H]1CC(=O)NN=C1c1ccc(NN=C(C#N)C#N)cc1", "note": "[levosimendan, (−)-[4-(1,4,5,6-tetrahydro-4-methyl-6-oxo-3-pyridazinyl)phenyl]hydrozonopropanedinitrile]", "values": [
      {"measurement": "solubility in aqueous solution (in words)", "setting": "[4]", "result": "insoluble in aqueous solution"},
      {"measurement": "pKd", "setting": "[5]", "result": "≤ 3.70"},
      {"measurement": "lowest concentration with multiple effects", "setting": "perfused hearts", "result": 0.3, "unit": "µM"},
      {"measurement": "chemical shift change of the peptide in the presence of drug (in words)", "setting": "cTnI147−163", "result": "no chemical shift change"},
      {"measurement": "chemical shift change of the peptide in the presence of drug (in words)", "setting": "cTnI144−163", "result": "no chemical shift change"},
      {"measurement": "concentration of maximal effect", "setting": "skinned muscle fibers", "result": 10, "unit": "µM"}
    ]},
    {"molecule": "CC1CC(=O)NN=C1c1ccc(Cl)cc1", "note": "(stereo not drawn) [CMDP, 6-(4-chlorophenyl)-5-methyl-4,5-dihydro-3(2H)-pyridazinone]", "values": [
      {"measurement": "drug-induced backbone amide chemical shift changes", "setting": "[1]", "result": "≤ 60", "unit": "Hz"}
    ]},
    {"molecule": "CC(C)(C)CC(C)(C)c1ccc(OCCOCCOCCOCCO)cc1", "note": "[anapoe, 2-[2-(2-{2-[4-(1,1,3,3-tetramethylbutyl)phenoxy]ethoxy}ethoxy)ethoxy]ethanol]", "values": [
      {"measurement": "pKd", "setting": "[6]", "result": "~3.19"}
    ]},
    {"molecule": "COc1ccc(C2=NNC(=O)CC2)cc1", "note": "[MPDP, 6-(4-methoxyphenyl)-4,5-dihydro-3(2H)-pyridazinone]", "values": [
      {"measurement": "chemical shift changes on titration (in words)", "setting": "[1]", "result": "No chemical shift changes were observed"},
      {"measurement": "chemical shift changes on titration (in words)", "setting": "[2]", "result": "No chemical shift changes were observed"}
    ]},
    {"molecule": "CC1CC(=O)NN=C1c1ccc(N)cc1", "note": "(stereo not drawn) [AMDP, 6-(4-aminophenyl)-5-methyl-4,5-dihydro-3(2H)-pyridazinone]", "values": [
      {"measurement": "solubility in aqueous solution (in words)", "setting": "[4]", "result": "highly soluble in aqueous solution"},
      {"measurement": "drug-induced backbone amide chemical shift changes", "setting": "[1]", "result": "≤ 20", "unit": "Hz"},
      {"measurement": "pKd", "setting": "[1]", "result": "2.82 and ~2.82"},
      {"measurement": "pKd", "setting": "[2]", "result": 2.19}
    ]}
  ]
}
